In brackets after ≈: the same amount, converted by molar mass. Several values for one entry are separate records, joined by “and”; a condition that tells them apart may be missing. Equal entries are not always repeated.

The subject of one experiment is Acinetobacter baumannii. Description: Minimum inhibitory concentration (MIC) was measured against Acinetobacter baumanni ATCC 19606. The experiment is classed as functional. The essentials: (§1)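 Strains from ATCC; compounds tested as sulfate salts (stable ≥24 h in water at pH 7.0). MIC taken as highest dilution with no visible bacterial growth, expressed in mg/L of free base.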

The test system of a further experiment is Citrobacter freundii. Description: Minimum inhibitory concentration (MIC) was measured against Citrobacter freundii. The class given is functional. The essentials: (§2)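 Strains were clinical isolates from the microbiology laboratories of Cliniques Universitaires St-Luc and Hôpital Brugmann, Brussels, and were characterized there. Compounds were tested as sulfate salts, which were stable in distilled water at pH 7.0 for at least 24 h. MIC was the highest dilution giving no visible growth, expressed in mg/L of free base.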

For another experiment, the system named is Enterobacter cloacae. The experiment can be described thus: Minimum inhibitory concentration (MIC) was measured against Enterobacter cloacae. The experiment is classed as functional. The procedure, abridged: as §2
Experiment [1] relates to Escherichia coli. Description: Minimum inhibitory concentration (MIC) was measured against Escherichia coli. The class given is functional. The essentials:
as §2

Experiment [2] deals with Escherichia coli. Description: Minimum inhibitory concentration (MIC) was measured against Escherichia coli ATCC 25922. The class given is functional.
The subject of experiment [3] is Escherichia coli. Description: Minimum inhibitory concentration (MIC) was measured against Escherichia coli ATCC 35218. The class given is functional. The essentials: as §1
A further experiment has as its system Enterococcus faecalis. Description: Minimum inhibitory concentration (MIC) was measured against Enterococcus faecalis ATCC 29212. The class given is functional.
Experiment [4] concerns Pseudomonas aeruginosa. Description: Minimum inhibitory concentration (MIC) was measured against Pseudomonas aeruginosa ATCC 27853. The experiment is classed as functional.
Experiment [5] concerns Pseudomonas aeruginosa. The experiment can be described thus: Minimum inhibitory concentration (MIC) was measured against Pseudomonas aeruginosa. The class given is functional. The essentials:
as §2

For the next experiment, the system named is Serratia marcescens. The experiment can be described thus: Minimum inhibitory concentration measured against Serratia marcescens. The experiment is classed as functional. The essentials:
as §2

In experiment [6] the test system is Staphylococcus aureus. Description: Minimum inhibitory concentration (MIC) was measured against Staphylococcus aureus. The class given is functional. The essentials: as §2
A further experiment concerns Acinetobacter lwoffii. The experiment can be described thus: microbe, parasite or virus in culture. The note with it: ATCC 17986.
Experiment [7] deals with Staphylococcus aureus. Description: microbe, parasite or virus in culture. To be noted: ATCC 25923.
The target of experiment [8] is T1, Phospholipase A1 member A (Rattus norvegicus, UniProt P97535).
T1 sequence (P97535 whole entry): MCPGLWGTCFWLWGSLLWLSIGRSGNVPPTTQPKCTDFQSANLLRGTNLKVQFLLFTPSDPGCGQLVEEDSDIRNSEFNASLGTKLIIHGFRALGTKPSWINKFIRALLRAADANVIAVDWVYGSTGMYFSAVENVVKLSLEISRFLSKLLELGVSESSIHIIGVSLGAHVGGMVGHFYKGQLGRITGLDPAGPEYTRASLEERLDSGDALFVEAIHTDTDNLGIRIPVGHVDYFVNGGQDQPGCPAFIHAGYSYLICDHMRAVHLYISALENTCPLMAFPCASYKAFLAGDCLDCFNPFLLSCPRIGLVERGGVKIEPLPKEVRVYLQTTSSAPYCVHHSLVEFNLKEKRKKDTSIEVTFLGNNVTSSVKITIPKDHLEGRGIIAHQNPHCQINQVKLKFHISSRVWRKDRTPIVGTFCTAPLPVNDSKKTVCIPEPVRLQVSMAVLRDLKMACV
The experiment can be described thus: IC50 was measured as concentration causing 50% inhibition of lysosomal phospholipase A1 activity.

Where [9] appears, read: Enterobacter cloacae, read-out: MIC.
The mark [10] stands for this setting: Pseudomonas aeruginosa, read-out: MIC.
The mark [11] stands for this setting: Serratia marcescens, read-out: MIC.

`CC(N)C(=O)NC1CC(N)C(OC2OC(CN)C(O)C(O)C2O)C(O)C1OC1OC(CO)C(O)C(N)C1O` (stereo not given): the MIC was 128 µg/mL (≈ 230 µM) with Acinetobacter baumannii; 64 µg/mL (≈ 115 µM) in the experiment on Citrobacter freundii; over 128 µg/mL against Enterobacter cloacae; 64 µg/mL (≈ 115 µM) with Enterobacter cloacae (setting [9]); over 128 µg/mL with Escherichia coli [1]; 128 µg/mL (≈ 230 µM) in the experiment on Escherichia coli [2]. Besides, the MIC in the experiment on Escherichia coli [3] was 64 µg/mL (≈ 115 µM); against Enterococcus faecalis, over 128 µg/mL; against Pseudomonas aeruginosa [4], over 128 µg/mL; with Pseudomonas aeruginosa [5] (setting [10]) it was over 128 µg/mL; in the experiment on Serratia marcescens, over 128 mg/L; in the experiment with Serratia marcescens (setting [11]), 128 mg/L (≈ 230 µM). The MIC in the experiment with Staphylococcus aureus [6] was over 128 µg/mL; in the experiment on Acinetobacter lwoffii, over 128 µg/mL; against Staphylococcus aureus [7], 16 µg/mL (≈ 28.8 µM).
As for `CCNC1CC(N)C(OC2OC(CNC(=O)C(C)N)=CCC2N)C(O)C1OC1OCC(C)(O)C(NC)C1O` (stereo not given), the MIC was over 128 µg/mL with Acinetobacter baumannii; 32 µg/mL (≈ 58.5 µM) in the experiment on Citrobacter freundii; over 128 µg/mL in the experiment on Enterobacter cloacae (setting [9]); over 128 µg/mL against Escherichia coli [1]; 128 µg/mL (≈ 234 µM) against Escherichia coli [2]; 32 µg/mL (≈ 58.5 µM) against Escherichia coli [3]. Also, the MIC in the experiment with Enterococcus faecalis was 128 µg/mL (≈ 234 µM); against Pseudomonas aeruginosa [4] it was over 128 µg/mL; in the experiment on Pseudomonas aeruginosa [5] (setting [10]), over 128 µg/mL; in the experiment with Serratia marcescens, over 128 mg/L; in the experiment on Serratia marcescens (setting [11]), 128 mg/L (≈ 234 µM); in the experiment with Staphylococcus aureus [6], over 128 µg/mL. For the same molecule, the MIC against Acinetobacter lwoffii stood at 128 µg/mL (≈ 234 µM); in the experiment with Staphylococcus aureus [7], 32 µg/mL (≈ 58.5 µM).
`NCC[C@H](O)C(=O)N[C@@H]1C[C@H](N)[C@@H](O[C@H]2O[C@H](CN)[C@@H](O)[C@H](O)[C@H]2O)[C@H](O)[C@H]1O[C@H]1O[C@H](CO)[C@@H](O)[C@H](N)[C@H]1O` [AMIKACIN]: the MIC against Acinetobacter baumannii was determined as 16 µg/mL (≈ 27.3 µM); against Citrobacter freundii, 4 µg/mL (≈ 6.83 µM); with Escherichia coli [1] it was 128 µg/mL (≈ 219 µM); in the experiment on Escherichia coli [2] it was 8 µg/mL (≈ 13.7 µM); with Escherichia coli [3] it was 2 µg/mL (≈ 3.42 µM); against Enterococcus faecalis it was 64 µg/mL (≈ 109 µM). Further, the MIC is 32 µg/mL (≈ 54.6 µM) with Pseudomonas aeruginosa [4]; 64 µg/mL (≈ 109 µM) with Pseudomonas aeruginosa [5]; 64 µg/mL (≈ 109 µM) in the experiment with Pseudomonas aeruginosa [5] (setting [10]); 32 µg/mL (≈ 54.6 µM) against Staphylococcus aureus [6]; 32 µg/mL (≈ 54.6 µM) in the experiment with Acinetobacter lwoffii; 4 µg/mL (≈ 6.83 µM) with Staphylococcus aureus [7].
In the case of `CN[C@@H]1[C@@H](O)[C@@H](O[C@@H]2[C@@H](O)[C@H](O[C@H]3O[C@H](CN)[C@@H](O)[C@H](O)[C@H]3O)[C@@H](N)C[C@H]2NC(=O)[C@@H](O)CN)OC[C@]1(C)O` [ISEPAMICIN], the MIC in the experiment on Acinetobacter baumannii is 32 µg/mL (≈ 56.2 µM); in the experiment on Citrobacter freundii it was 4 µg/mL (≈ 7.02 µM); against Enterobacter cloacae, 8 µg/mL (≈ 14 µM); in the experiment with Enterobacter cloacae (setting [9]), 4 µg/mL (≈ 7.02 µM); in the experiment on Escherichia coli [1], 32 µg/mL (≈ 56.2 µM); against Escherichia coli [2] it was 8 µg/mL (≈ 14 µM). The MIC with Escherichia coli [3] came out at 2 µg/mL (≈ 3.51 µM); against Enterococcus faecalis, 64 µg/mL (≈ 112 µM); in the experiment with Pseudomonas aeruginosa [4], 16 µg/mL (≈ 28.1 µM); in the experiment with Pseudomonas aeruginosa [5], 64 µg/mL (≈ 112 µM); with Pseudomonas aeruginosa [5] (setting [10]), 64 µg/mL (≈ 112 µM); in the experiment with Staphylococcus aureus [6] it was 2 µg/mL (≈ 3.51 µM). Also, the MIC against Acinetobacter lwoffii came to 16 µg/mL (≈ 28.1 µM); against Staphylococcus aureus [7], 4 µg/mL (≈ 7.02 µM).
`NC[C@H]1O[C@H](O[C@H]2[C@H](O)[C@@H](O[C@H]3O[C@H](CO)[C@@H](O)[C@H](N)[C@H]3O)[C@H](N)C[C@@H]2N)[C@H](O)[C@@H](O)[C@@H]1O` [KANAMYCIN]: the MIC was 4 µg/mL (≈ 8.26 µM) against Acinetobacter baumannii; 4 µg/mL (≈ 8.26 µM) against Citrobacter freundii; over 128 µg/mL against Escherichia coli [1]; 8 µg/mL (≈ 16.5 µM) in the experiment on Escherichia coli [2]; 2 µg/mL (≈ 4.13 µM) in the experiment on Escherichia coli [3]; 32 µg/mL (≈ 66 µM) in the experiment with Enterococcus faecalis. Further, the MIC is over 128 µg/mL against Pseudomonas aeruginosa [4]; over 128 µg/mL in the experiment with Pseudomonas aeruginosa [5] (setting [10]); over 128 µg/mL against Staphylococcus aureus [6]; 16 µg/mL (≈ 33 µM) in the experiment on Acinetobacter lwoffii; 1 µg/mL (≈ 2.06 µM) with Staphylococcus aureus [7].
Regarding `CCN[C@@H]1C[C@H](N)[C@@H](O[C@H]2OC(CN)=CC[C@H]2N)[C@H](O)[C@H]1O[C@H]1OC[C@](C)(O)[C@H](NC)[C@H]1O` [NETILMICIN], the MIC in the experiment with Acinetobacter baumannii was 32 µg/mL (≈ 67.3 µM); in the experiment with Citrobacter freundii, 0.25 µg/mL (≈ 0.526 µM); in the experiment on Escherichia coli [1], over 128 µg/mL; with Escherichia coli [2] it was 1 µg/mL (≈ 2.1 µM); in the experiment with Escherichia coli [3], 0.5 µg/mL (≈ 1.05 µM); against Enterococcus faecalis, 4 µg/mL (≈ 8.41 µM). Further, the MIC against Pseudomonas aeruginosa [4] was 8 µg/mL (≈ 16.8 µM); in the experiment with Pseudomonas aeruginosa [5], over 128 µg/mL; in the experiment on Pseudomonas aeruginosa [5] (setting [10]), 64 µg/mL (≈ 135 µM); in the experiment on Staphylococcus aureus [6] it was 8 µg/mL (≈ 16.8 µM); against Acinetobacter lwoffii, 32 µg/mL (≈ 67.3 µM); in the experiment with Staphylococcus aureus [7], 0.25 µg/mL (≈ 0.526 µM).
In experiment [8], GENTAMICIN [listing 1 of 2 here] registered an IC50 of 45 µg/mL.
With GENTAMICIN [listing 2 of 2 here], the MIC was 32 µg/mL in the experiment on Acinetobacter baumannii; 1 µg/mL with Citrobacter freundii; 32 µg/mL with Enterobacter cloacae; 16 µg/mL with Escherichia coli [1]; 4 µg/mL against Escherichia coli [2]; 1 µg/mL in the experiment on Escherichia coli [3]. The MIC in the experiment with Enterococcus faecalis was 16 µg/mL; with Pseudomonas aeruginosa [4], 8 µg/mL; with Pseudomonas aeruginosa [5], 64 µg/mL and > 128 µg/mL; against Serratia marcescens, 4 µg/mL (2×) and 8 µg/mL (2×); in the experiment on Staphylococcus aureus [6] it was over 128 µg/mL.

What is called IC50 is the concentration that inhibits the measured activity by half.
